Results published in ChEMBL document CHEMBL4138156, “Indole and Benzimidazole Bichalcophenes: Synthesis, DNA Binding and Antiparasitic Activity” (Eur J Med Chem, 2018).
Activity calls are given as the source filed them. The calls are words filed in the database; no cut-off is given here.

What was measured:
[1] = test system: Poly(dA-dT)oligonucleotide; assay: Binding affinity to poly(dA-dT)n DNA (unknown origin) assessed as change in melting temperature at 0.3 molar ratio of compound:DNA by spectrophotometric analysis; assay type: nucleic-acid assay
How it was run: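 UV thermal melting of poly(dA-dT) in CAC 10 buffer (10 mM cacodylic acid, 1 mM EDTA, 100 mM NaCl, NaOH to pH 7.0) was run in 1 cm quartz cuvettes, ramping at 0.5 °C/min. DNA concentration was set from A260, with 0.3 mol compound per mol DNA and DNA alone as control. ΔTm was taken from the peak of the first-derivative (dA/dT) curves.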

[2] = test system: Trypanosoma brucei rhodesiense; assay: Antiprotozoal activity against bloodstream forms of Trypanosoma brucei rhodesiense STIB900 infected in NMR1 mouse at 5 mg/kg, ip administered daily for 4 consecutive days starting from day 3 to 6 post infection; assay type: functional
How it was run: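 STIB900 acute-stage mouse infection model for T. b. rhodesiense (mimics acute African sleeping sickness). Dosing was 4 × 5 mg/kg i.p. The outcome was scored as cure of infected mice.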

[3] = Binding affinity to poly(dA).poly(dT) DNA minor groove (unknown origin) assessed as positive induced CD signal at DNA:compound molar ratio of 20:2 to 20:10 by CD spectra analysis; assay type: nucleic-acid assay
How it was run: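 Poly(dA).poly(dT) at 20 μM was titrated with compound at 25 °C in 10 mM MES, 100 mM NaCl, 1 mM EDTA, pH 7.4. CD spectra were recorded at different compound-to-DNA ratios.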

[4] = Selectivity index, ratio of IC50 for rat L6 cells to IC50 for Plasmodium falciparum K1 infected in human erythrocytes; assay type: toxicity, cell-based; settings: read-out: Ratio IC50
How it was run: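 Ratio of IC50 in cultured L6 rat myoblast cells (cytotoxicity) to IC50 in an in vitro viability assay against chloroquine-resistant P. falciparum strain K1. P. falciparum IC50 values are the average of duplicate determinations.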

Compound | Activity [3] | ΔTm [1] [°C] | Activity [2] | selectivity ratio [4]
N=C(N)c1ccc2cc(-c3ccc(-c4ccc(C(=N)N)s4)s3)[nH]c2c1 | Active | > 30 | inactive | 
N=C(N)c1ccc2cc(-c3ccc(-c4ccc(C(=N)N)o4)o3)[nH]c2c1 | Active |  | inactive | 1000
N=C(N)c1ccc2cc(-c3ccc(-c4ccc(C(=N)N)s4)o3)[nH]c2c1 |  | > 30 | inactive | 

More lines, main results first:

Activity [3] | Compound | ΔTm [1] [°C] | Activity [2] | selectivity ratio [4]
Active | N=C(N)c1ccc2nc(-c3ccc(-c4ccc(C(=N)N)o4)o3)[nH]c2c1 |  |  | 
Active | N=C(N)c1ccc2nc(-c3ccc(-c4ccc(C(=N)N)s4)o3)[nH]c2c1 |  |  | 
Active | N=C(N)c1ccc2nc(-c3ccc(-c4ccc(C(=N)N)s4)s3)[nH]c2c1 | > 30 |  | 
